Screening results deposited in PubChem BioAssay by several laboratories.
V-ATPase pH: yeast V-ATPase proton transport regulation by pHLuorin; S. cerevisiae, pHLuorin cytosolic pH fluorescence; response, % at 10 µM; 350,000 compounds, 0.37% hits; AID 504577; in the data active = response mostly above about 7.3%, no sharp cut-off; inactive = mostly below about 5.4%; also: actives read high
T cell modulator: T cell immune modulators affecting CD8 T cell-vesicle binding; 330,000 compounds, 0.068% hits; response (vesicle binding), % at 7 µM; 2C CD8+ T cell-vesicle binding, flow cytometry; stronger effect = lower value;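 active = response, share of CD8 T cells binding vesicles, and their 90th percentile fluorescence all below set limits, cut at about 80% in these data, passing the limit was not always enough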;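 also: values below 100% mean blocked vesicle binding to the CD8+ T cells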
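material = purified 2C TCR transgenic mouse naive CD8+ T cells | controls = Unloaded micro-vesicles (low), QL9 vesicles with 0.7% DMSO (high) | detection = cytometric PE anti-B7-1 and Alexa647 anti-CD8 signals after 1% paraformaldehyde fixation | incubation = binding step 1.5 h, 37 °C, antibody labelling 20 min, ice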
MPTP block: inhibitors of mitochondrial permeability transition pore. isolated mouse mitochondria, Ca2+ swelling absorbance, 30 min. inhibition, % at 10 µM. 360,000 compounds, 1.4% hits;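 active = inhibition of 50% or more, scaled per plate between neutral and stimulator controls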;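 also: 0% = DMSO wells given calcium and 100% = 1 mM EGTA wells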
Exocytosis inh: blocks lytic granule exocytosis | TALL-104 LAMP-1 surface exposure, flow cytometry; cells stimulated with thapsigargin and PMA | inhibition, % at 10 µM | 360,000 compounds, 0.66% hits | AID 651702;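 active = inhibition above about 55%, limit read from the data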
rCAG RNA binder: binds r(CAG) RNA repeats; inhibition, % at 3 µM; r(CAG) RNA repeat, TO-PRO-1 dye displacement fluorescence; 370,000 compounds, 1.3% hits;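 active = inhibition above the plate cutoff, the mean of all test compounds on that plate plus 3 SD, cut at about 35% in these data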;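 also: 0% = DMSO alone and 100% = 100 µM mitoxantrone as full dye displacement; higher means more dye released from RNA so lower well fluorescence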
Beta2AR agonist: human beta-2 adrenergic receptor agonism by FAP; P07550; Am2.2-beta2AR cells, FAP receptor internalization, flow cytometry; response, % (no concentration beside the values); 340,000 compounds, 0.43% hits;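 active = response above a set limit, near 3 SD of response in nonfluorescent compounds, cut at about 42% in these data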
Target sequence (P07550 whole entry, looked up): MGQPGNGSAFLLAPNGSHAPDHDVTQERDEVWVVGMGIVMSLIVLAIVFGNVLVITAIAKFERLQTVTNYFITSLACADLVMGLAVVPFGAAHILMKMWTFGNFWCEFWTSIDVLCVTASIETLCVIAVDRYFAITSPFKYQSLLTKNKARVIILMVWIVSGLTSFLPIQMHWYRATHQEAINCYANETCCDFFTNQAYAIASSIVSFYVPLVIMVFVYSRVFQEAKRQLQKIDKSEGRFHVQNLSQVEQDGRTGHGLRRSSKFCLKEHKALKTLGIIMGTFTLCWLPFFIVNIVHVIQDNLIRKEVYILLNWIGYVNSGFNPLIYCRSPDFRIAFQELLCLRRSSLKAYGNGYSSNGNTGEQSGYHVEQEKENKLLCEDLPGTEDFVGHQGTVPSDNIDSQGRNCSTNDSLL
Beta2AR ag CP1: activates human beta-2 adrenergic receptor. shares compounds with Beta2AR agonist. Am2.2-beta2AR cells, FAP surface receptor, flow cytometry; stronger effect = lower value. percent response (surface receptor), % at 10 µM. 1,100 compounds, 25% hits;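 active = surface receptor percent response at or below 58%, roughly 3 SD from nonfluorescent compounds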
B2AR FAP counter: counter-screen for beta-2AR agonists: fluorescence in Am2.2 cells. FAP fluorogen flow cytometry, fluorescence counterscreen; stronger effect = lower value. calls only at 10 µM. 1,100 tested, under 10 active. shares compounds with Beta2AR agonist;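 active = percent response below a set limit in fluorescence channel 1 and below 50% in channel 8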
MPTP counter: membrane potential counter-screen of mitochondrial pore inhibitors; shares compounds with MPTP block; isolated mitochondria, Rhodamine 123 fluorescence; inhibition, % at 10 µM; 5,000 compounds, 78% hits; AID 624504; in the data active = inhibition above about 22%;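 also: 0% = DMSO vehicle and 100% = positive control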
MPTP abs DR: MPTP inhibition, dose response swelling confirmation; shares compounds with MPTP block; 780 compounds, 58% hits; IC50, µM; isolated mitochondria swelling, absorbance; in the data active = IC50 below about 20 µM
MPTP counter DR: active in counter-screen for permeability transition pore inhibitors; shares compounds with MPTP block; isolated mitochondria counterscreen, fluorescence read-out; IC50, µM; 780 compounds, 49% hits; AID 651564; in the data active = IC50 below about 80 µM
Granule exo CP1: lytic granule exocytosis inhibition. shares compounds with Exocytosis inh. TALL-104 cells, LAMP-1 externalization, flow cytometry; stimulated with PMA plus thapsigargin. inhibition, % at 10 µM. 1,500 compounds, 11% hits. AID 651954; in the data active = inhibition above about 60%;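 also: 0% = stimulated vehicle wells and 100% = unstimulated wells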
An asterisk follows results filed as active; i = inactive; nt = not tested or not shown. An excerpt weighted towards active compounds, which were near 3.8% of everything screened.

SMILES	V-ATPase pH	T cell modulator	MPTP block	Exocytosis inh	rCAG RNA binder	Beta2AR agonist	Beta2AR ag CP1	B2AR FAP counter	MPTP counter	Granule exo CP1	others
Cc1ccc(/C(=N/Nc2ncnc3ccccc23)C(=O)O)cc1	-1.6	i	-6.3	7.2	5.2	2.2	93.6	i	nt	nt
O=C(COc1ccc(S(=O)(=O)N2CCOCC2)cc1)Nc1ccc(Cl)c(C(F)(F)F)c1	1.6	389.3	43.0	-1.2	-0.7	-3.5	114.1	i	nt	nt
CN(Cc1cccs1)c1nc(-c2cccnc2)nc2ccccc12	2.0	357.0	3.2	84.5*	-4.2	102.7*	2.7*	i	nt	20.7
CCCCc1ccc(NC(=O)CSc2nc(=O)n(CCN(CC)CC)c3c2CCCC3)cc1	0.3	309.9	-1.1	81.7*	-7.0	43.3*	102.9	i	nt	-1.6
COc1cc(NC(=O)CSc2nc(C)cc(=O)[nH]2)cc(OC)c1	nt	nt	nt	nt	1.2	nt	nt	nt	nt	nt
Cc1cc(C)cc(C(=O)NC(CC(N)=O)c2ccc(N3CCN(c4ccccn4)CC3)c([N+](=O)[O-])c2)c1 (stereo not drawn)	5.1	0.0	-0.1	-0.9	0.5	67.8*	17.5*	i	nt	nt
c1ccc(Nc2nc(NCc3ccco3)c3ccccc3n2)cc1	1.1	170.9	76.2*	76.9*	13.3	18.2	80.4	i	91.2*	6.0
CCCCCCCCCCOC(=O)Cn1c(COc2ccccc2OC)[n+](C)c2ccccc21	1.1	113.0	52.6*	88.8*	7.4	16.2	107.2	i	94.6*	nt
Oc1ccccc1Nc1nc(NCc2ccco2)c2ccccc2n1	-0.6	207.0	27.1	61.2*	10.3	51.3*	23.3*	i	nt	89.0*
c1ccc(CN2CCN(c3nc(NCc4ccco4)c4ccccc4n3)CC2)cc1	-0.6	302.0	5.7	66.6*	-2.6	9.2	101.6	i	nt	30.2
c1cc2c(cc1C1CCCCC1)c1c3n2CCCNC3CCC1 (stereo not drawn)	-3.1	238.9	80.4*	76.7*	9.8	43.5*	100.8	i	-29.1	6.9
COCCCNc1ncnc2c1sc1nc(-c3ccco3)c3c(c12)CC(C)(C)OC3	5.7	114.7	0.6	7.1	9.5	98.8*	20.1*	i	nt	nt
COc1ccc(CCNCC(O)COc2ccc(OC)cc2C(C)(C)C)cc1 (stereo not drawn)	3.4	195.1	80.5*	60.7*	3.9	45.1*	98.5	i	-17.9	-4.7	MPTP abs DR=6.15*;MPTP counter DR=41.1*
Cc1ccc(S(=O)(=O)N(Cc2cccnc2)Cc2cc3ccccc3[nH]c2=O)cc1	0.3	136.7	0.9	6.9	0.5	-11.2	153.7	i	nt	nt
COc1cccc(NC(=O)Nc2nc3ncccn3c2-c2ccc(C)cc2)c1	nt	nt	nt	nt	2.2	nt	nt	nt	nt	nt
COc1cc(-c2nnc(SCC(=O)N3C(C)CCCC3C)o2)cc(OC)c1OC (stereo not drawn)	nt	nt	nt	nt	-1.7	nt	nt	nt	nt	nt
O=C(COc1ccc(S(=O)(=O)N2CCOCC2)cc1)Nc1ccc(Br)cc1	0.2	625.9	-1.4	0.4	1.2	-1.4	102.4	i	nt	nt
COc1ccc(CN2CCC(Oc3ccc(C(=O)N4CCCC4)cc3)CC2)c(F)c1	-1.6	271.2	-0.7	-3.7	-13.2	26.2	107.3	i	nt	nt
